Screening data as filed in PubChem.
Compounds with a hit are over-represented: about 2.3% of the library has one in this group of screens.
TRPC6 activator – activators of mouse TRPC6 channel; HEK293-TRPC6 membrane potential dye fluorescence; hits give high values; B-score at 10 µM; 0.13% of 310,000 active; AID 2550;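 active means B-score of the integrated fluorescence ratio above library mean plus 3 SD, and starting fluorescence ratio within library mean plus 5 SD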;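 further: higher score means more depolarization so channel activation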
Target sequence (Q61143 whole entry, looked up): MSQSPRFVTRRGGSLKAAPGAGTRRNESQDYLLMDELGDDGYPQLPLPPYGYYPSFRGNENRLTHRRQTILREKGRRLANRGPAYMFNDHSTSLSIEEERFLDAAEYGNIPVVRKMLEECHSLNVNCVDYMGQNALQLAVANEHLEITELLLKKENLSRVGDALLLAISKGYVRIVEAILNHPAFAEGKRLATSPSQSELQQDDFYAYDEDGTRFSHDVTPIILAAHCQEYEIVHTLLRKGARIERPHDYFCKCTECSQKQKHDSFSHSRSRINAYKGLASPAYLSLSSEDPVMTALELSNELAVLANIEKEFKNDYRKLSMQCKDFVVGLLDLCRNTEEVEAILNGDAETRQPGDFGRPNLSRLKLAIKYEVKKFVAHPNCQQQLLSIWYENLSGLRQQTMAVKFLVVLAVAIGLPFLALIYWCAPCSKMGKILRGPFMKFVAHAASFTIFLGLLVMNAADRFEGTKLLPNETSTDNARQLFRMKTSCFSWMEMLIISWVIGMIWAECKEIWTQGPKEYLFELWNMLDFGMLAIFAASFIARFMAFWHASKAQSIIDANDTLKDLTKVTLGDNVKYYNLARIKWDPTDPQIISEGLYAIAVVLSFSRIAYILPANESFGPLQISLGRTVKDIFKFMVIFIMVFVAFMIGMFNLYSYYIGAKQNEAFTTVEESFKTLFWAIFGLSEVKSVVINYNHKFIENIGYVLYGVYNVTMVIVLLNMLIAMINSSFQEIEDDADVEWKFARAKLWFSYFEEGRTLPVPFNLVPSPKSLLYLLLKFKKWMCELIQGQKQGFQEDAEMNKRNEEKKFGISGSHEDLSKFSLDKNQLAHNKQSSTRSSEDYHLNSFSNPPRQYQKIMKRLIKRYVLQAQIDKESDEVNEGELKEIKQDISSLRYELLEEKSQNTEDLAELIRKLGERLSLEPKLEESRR
TRPC4 inh – inhibitors of mouse TRPC4 channel; Q9QUQ5; HEK293 TRPC4beta/mu-opioid, DAMGO-evoked Fluo4 calcium flux; hits give low values; B-score at 10 µM; 0.39% of 300,000 active; AID 2247;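 active means B-score over 3 SD under the library average, no early fluorescence shift, positive overall ratio signal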
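Material: HEK293 cells with stable TRPC4beta plus mu-opioid receptor expression / Probe or stimulus: DAMGO in two steps, submaximal then maximal / Compound: single concentration per test compound / Technique: kinetic Fluo4 fluorescence imaging of calcium influx / Read-out: per-well B score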
TRPC6 inh – blocks the mouse TRPC6 cation channel; AID 2553; 1.1% of 310,000 active; B-score at 10 µM; HEK293-TRPC6, membrane potential dye, ACh-evoked depolarization; hits give low values;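 active means B-score under library mean minus 3 SD, initial fluorescence not abnormally high, positive integrated signal ratio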;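 further: B-score derived from integrated fluorescence ratio over the kinetic read; more negative B-score means stronger inhibition of depolarization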
TRPC4 PAM – allosteric potentiators of mouse TRPC4 channel; Q9QUQ5; HEK293 TRPC4beta/mu-opioid, DAMGO EC20, Fluo-4 Ca2+ flux; hits give high values; B-score at 10 µM; 0.42% of 310,000 active; AID 2227;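 active means B-score of calcium response area above 5 SD of library B-scores, with initial fluorescence ratio within 5 SD of library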;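 further: B-score of integrated fluorescence ratio over time as area under calcium response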
TRPC4 act – activators of mouse TRPC4 channel; AID 2237; B-score at 10 µM; HEK293 TRPC4beta/mu-opioid, Fluo4 calcium fluorescence; hits give high values; 0.49% of 310,000 active; Q9QUQ5;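 active means B-score above 5 SD of library B-scores, and initial fluorescence ratio not above library mean plus 5 SD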;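 further: positive B-score marks a calcium rise read as TRPC4 activation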
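Assay system: HEK293 stable line with TRPC4beta plus mu-opioid receptor. Times: dye 45 min RT, read 110 s. Measured by: kinetic Fluo4 calcium fluorescence. Measure: B score of integrated ratio. Controls: assay buffer as low control, maximal DAMGO as high control.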
TRPC4 spec 2 – second check of whether TRPC6 inhibitors also affect mouse TRPC4; shares compounds with TRPC6 inh; HEK293 TRPC4/MOR, membrane potential dye fluorescence; channel activated by saturating DAMGO dose; inhibition, % at 10 µM; 42% of 920 active; AID 2776;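 active means compounds whose fluorescence signal differed from control wells by over 3 SD, either direction, in both duplicate plates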
TRPC4 spec – selectivity of TRPC6 inhibitors: effect on mouse TRPC4; shares compounds with TRPC6 inh; HEK293 TRPC4/mu-opioid, membrane potential fluorescence; activity change, negative = inhibition, % at 10 µM; 61% of 920 active; AID 2777;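 active means rise or fall in signal beyond 3 SD of buffer-only wells in both replicate plates, either sign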;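 further: integrated kinetic ratio of fluorescence range over baseline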
HEK293 MPD ctr 2-1 – second counter-screen for TRPC6 inhibitors: parental HEK293 cells | shares compounds with TRPC6 inh | parental HEK293 membrane potential dye fluorescence; maximal acetylcholine challenge after compound addition | signal change vs control, % at 10 µM | 31% of 920 active | AID 2779;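 active means membrane potential signal moving either way by over 3 SD of the maximum-effect control, in both duplicate plates, meaning non-specific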
HEK293 MPD ctr-1 – parental HEK293 nonspecific activity of TRPC6 inhibitors | shares compounds with TRPC6 inh | parental HEK293 membrane potential dye fluorescence | membrane potential signal change, % at 10 µM | 60% of 920 active;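 active means membrane potential signal shifting up or down by more than 3 SD of buffer-only wells, on both duplicate plates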
HEK293 MPD ctr-2 – checks TRPC6 modulator effects in parental HEK293 cells | shares compounds with TRPC6 inh | 51% of 2,400 active | AID 488924 | membrane potential signal change, % at 10 µM | membrane potential dye fluorescence;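 active means membrane potential signal moves up or down beyond 5 SD from buffer-only wells, on both duplicate plates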
HEK293 MPD ctr 2-2 – second check of TRPC6 modulator effects in parental HEK293 cells | shares compounds with TRPC6 inh | membrane potential dye fluorescence; after compound, maximal acetylcholine stimulation | inhibition, % at 10 µM | 14% of 2,400 active | AID 488926;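 active means membrane potential signal drops by more than 5 SD from the mean control signal, in both duplicate plates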;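 further: plate controls were acetylcholine ECmax control wells for no effect and buffer only wells for full effect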
TRPC4/MOR mod – tests whether TRPC6 modulators also affect mouse TRPC4; shares compounds with TRPC6 inh; HEK293 TRPC4/mu-opioid, membrane potential fluorescence; percent change from control (negative = decrease, positive = increase), % at 10 µM; 69% of 2,400 active;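 active means membrane potential signal moved up or down beyond 5 SD of buffer control wells, in both duplicate plates, actives on both sides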;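 further: plate controls were assay buffer wells for no effect and DAMGO maximal-effect wells for full effect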
TRPC4/MOR inh 2 – mouse TRPC4 off-target activity of TRPC6 modulators, second screen; shares compounds with TRPC6 inh; HEK293 TRPC4/mu-opioid, membrane potential dye fluorescence; stimulated with maximal-effect DAMGO; inhibition, % at 10 µM; 55% of 2,400 active; AID 488928;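 active means drop in membrane potential signal beyond 5 SD of the control wells in both duplicate plates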;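 further: TRPC4 counter screen for TRPC6 hits run under conditions tuned for TRPC6 not TRPC4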
TRPC6 inh conf – mouse TRPC6 inhibitor confirmation; shares compounds with TRPC6 inh; HEK293-TRPC6, membrane potential dye, ACh-evoked depolarization; 43% of 3,300 active; inhibition, % at 10 µM;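 active means fluorescence ratio falls more than 5 SD below the full-stimulation control mean, in both duplicate runs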;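 further: integrated fluorescence ratio of peak minus minimum over baseline after agonist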
TRPC6 act conf – mouse TRPC6 activator confirmation; shares compounds with TRPC6 inh; HEK293-TRPC6 membrane potential dye fluorescence, FDSS; activation, % at 10 µM; 11% of 2,800 active; AID 488961;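 active means ratio signal rise beyond 5 SD above unstimulated control wells' mean, seen in both duplicate runs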;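 further: plate controls were buffer EC0 wells for no effect and acetylcholine ECmax response for full effect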
Starred values were filed as active, the others as inactive; i = inactive; . = not tested or not shown.

SMILES	TRPC6 activator	TRPC4 inh	TRPC6 inh	TRPC4 PAM	TRPC4 act	HEK293 MPD ctr-2	HEK293 MPD ctr 2-2	TRPC4/MOR mod	TRPC4/MOR inh 2	TRPC6 inh conf	TRPC6 act conf	others
COc1ccc(O)c(/C=N/Nc2nc3ccccc3[nH]2)c1	i	i	-5*	i	i	i	i	i	i	i	i
c1ccc(Cn2nnc3ccccc32)cc1	i	i	i	i	i	.	.	.	.	.	.
CN(CC#CC(O)(c1ccccc1)c1ccccc1)C(C)(C)C	i	i	-8.9*	i	i	.	.	.	.	74%*	.	TRPC4 spec 2=i;TRPC4 spec=6.1%*;HEK293 MPD ctr 2-1=-16%*;HEK293 MPD ctr-1=8.8%*
CC1CC(C)CN(c2nc3c(c(=O)n(C)c(=O)n3C)n2CCSc2ncccn2)C1 (stereo not given)	i	i	i	i	i	.	.	.	.	.	.
CCOC(=O)c1cnc2c(CC)cccc2c1NCCCN1CCOCC1	i	i	i	i	i	.	.	.	.	.	.
CCOC(=O)c1c(C)n(C)c2ccc(O)c(CN(CC)CC)c12	i	i	-6.5*	i	i	-112%*	i	-14%*	52%*	54%*	i
CCOc1ccc(-c2c(C(=O)N/N=C/c3ccsc3)nnn2-c2nonc2N)cc1	i	i	i	i	i	.	.	.	.	.	.
COc1cnc(-c2ccccn2)nc1N(C)C	i	i	-5.2*	i	i	-76%*	i	-16%*	i	i	i
Cc1ccc(-c2c(C#N)c(N)n(-c3ccccc3)c(=O)c2C#N)cc1	i	i	i	i	i	.	.	.	.	.	.
COC(=O)c1sccc1NC(=O)c1ccccc1F	i	i	-6.3*	i	i	i	i	i	i	i	i
CCCCNCCCOc1ccc(C)cc1Br	i	i	i	i	i	.	.	.	.	.	.
Brc1ccc2nc(-c3c[nH]c4ccccc34)cn2c1	i	i	-6.3*	i	i	i	i	-10%*	54%*	i	i
O=C(NC1CCCCC1)c1ccc2[nH]c(=O)c(=O)[nH]c2c1	i	i	i	i	i	.	.	.	.	.	.
CCCN(CCC)CCCNc1ccc2nnc(-c3ccc(F)cc3)n2n1	i	i	-5.1*	i	94*	-190%*	i	-17%*	36%*	i	i
N#CC(c1ccc(F)cc1)c1ccc(C(=O)c2ccc(F)cc2)cc1 (stereo not given)	i	i	-7.4*	i	i	.	.	.	.	i	i	TRPC4 spec 2=i;TRPC4 spec=i;HEK293 MPD ctr 2-1=i;HEK293 MPD ctr-1=i
CC[N+](C)(C)CC/C=C1/c2ccccc2Sc2ccc(Cl)cc21	i	i	-8.8*	i	i	.	.	.	.	79%*	i	TRPC4 spec 2=i;TRPC4 spec=-11%*;HEK293 MPD ctr 2-1=i;HEK293 MPD ctr-1=i
CCN(CC)c1ccc(/C=N\NC(=O)c2cccc3cc[nH]c23)cc1	i	i	-5.7*	i	i	i	i	-12%*	54%*	i	i
CN(C)CCN(C(=O)c1ccc2c(c1)OCCO2)c1nc2c(Cl)cccc2s1	i	i	-7.2*	i	i	.	.	.	.	98%*	i	TRPC4 spec 2=26%*;TRPC4 spec=-22%*;HEK293 MPD ctr 2-1=i;HEK293 MPD ctr-1=-288%*
COc1ccccc1Cn1c(CCCO)nc2ccccc21	i	i	i	i	i	.	.	.	.	.	.
Cc1noc(C)c1CSc1ccccc1C(=O)N1CCN(c2ccccc2)CC1	i	i	-6.9*	i	i	.	.	.	.	i	.	TRPC4 spec 2=i;TRPC4 spec=16%*;HEK293 MPD ctr 2-1=i;HEK293 MPD ctr-1=8.9%*
O=C(NCC(=O)N(c1cccc(F)c1)C(C(=O)NC1CCCC1)c1ccco1)c1ccco1 (stereo not given)	i	i	i	i	i	.	.	.	.	.	.
COc1ccccc1Nc1nc(N)nc(CN2CCC(C)CC2)n1	i	i	i	i	i	.	.	.	.	.	.
CCN(CC)CC(O)Cn1c(-c2cccc(Cl)c2)nc2cc(C)c(C)cc21 (stereo not given)	i	i	-6.5*	i	i	i	i	i	74%*	63%*	i
CC1CCN(CC(O)COc2ccc(-c3ccccc3)cc2)CC1 (stereo not given)	i	i	i	i	i	.	.	.	.	.	.
C=CCNC(=S)NNC(=O)c1ccc(OCCC)cc1	i	i	i	i	i	.	.	.	.	.	.
COc1ccc(-c2nnc3sc(C4CCCCC4)nn23)cc1OC	13*	i	i	i	i	144%*	i	40%*	i	i	86%*
CN(Cc1ccc(F)cc1)S(=O)(=O)c1nnc(NC(=O)c2ccccc2Br)s1	17*	-6*	i	i	i	i	i	17%*	62%*	i	i
CN1CCN(C(=O)c2cccc(COc3cc(Cl)ccc3Cl)c2)CC1	i	i	i	i	i	.	.	.	.	.	.
COC1=C(Nc2ccc(C)cc2)C(=O)c2ccccc2C1=O	i	i	i	i	i	.	.	.	.	.	.
Cc1cc(C)cc(NC(=O)C2C3C=CC4(O3)C2C(=O)N(CCN2CCCCC2)C4C(=O)NC2CCCCC2)c1 (stereo not given)	i	i	i	i	i	.	.	.	.	.	.
